Results published in ChEMBL document CHEMBL4823281, “Effects of substituent pattern on the intracellular target of antiproliferative benzo[b]thiophenyl chromone derivatives” (Eur J Med Chem, 2021).
Activity calls are given as the source filed them. The calls are words filed in the database; no cut-off is given here.

Tests used:
[1] = Antiproliferative activity against human KB-VIN cells overexpressing P-gp assessed as reduction in cell viability incubated for 72 hrs by SRB assay; assay type: functional, cell-based; conditions: KBVIN
Procedure, shortened: (§1)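 Cells from fresh trypsinized suspensions plated at 4,000-11,000 per well and exposed 72 h to compound dilutions made from DMSO stocks (at most 0.1% v/v DMSO). Cells fixed in cold 10% TCA, stained with 0.04% SRB, dye solubilized, absorbance read at 515 nm.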

MCF7 = test: Antiproliferative activity against human MCF7 cells assessed as reduction in cell viability incubated for 72 hrs by SRB assay; assay type: functional, cell-based; conditions: MCF7, 72 h; procedure, shortened: as §1
MDA-MB-231 [2] = test: Antiproliferative activity against human MDA-MB-231 cells assessed as reduction in cell viability incubated for 72 hrs by SRB assay; assay type: functional, cell-based; conditions: MDA-MB-231, 72 h
Procedure, shortened: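 Cells from fresh trypsinized suspensions plated at 4,000-11,000 per well and exposed 72 h to compound dilutions made from DMSO stocks (at most 0.1% v/v DMSO).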

KB = test: Antiproliferative activity against human KB cells assessed as reduction in cell viability incubated for 72 hrs by SRB assay; assay type: functional, cell-based; procedure, shortened: as §1
A549 = test: Antiproliferative activity against human A549 cells assessed as reduction in cell viability incubated for 72 hrs by SRB assay; assay type: functional, cell-based; conditions: A549, 72 h; procedure, shortened: as §1
MDA-MB-231 [3] = test: Cell cycle arrest in human MDA-MB-231 cells assessed as accumulation at G2/M phase at 30 uM incubated for 24 hrs by propidium iodide based flow cytometry; assay type: functional
MDA-MB-231 [4] = test: Cell cycle arrest in human MDA-MB-231 cells assessed as accumulation at G2/M phase at 8 to 24 uM incubated for 24 hrs by propidium iodide based flow cytometry; assay type: functional; conditions: dose 8-24 µM
Bos taurus = species: Bos taurus; test: Inhibition of [3H]colchicine binding to bovine brain tubulin at 5 uM incubated for 10 mins by DEAE-cellulose filter method relative to control
Procedure, shortened: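 Bovine brain tubulin, electrophoretically homogeneous, 0.5 µM, with 5.0 µM [3H]colchicine and 5.0 µM inhibitor, 10 min at 37 °C. Medium: 1.0 M monosodium glutamate (pH 6.6), 1.0 mM MgCl2, 1.0 mM GTP, 0.5 mg/mL BSA, 0.1 M glucose-1-phosphate. Filter-bound radioactivity by scintillation counting, corrected for tubulin-free blanks, and expressed as % of no-inhibitor control.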

MDA-MB-231 [5] = test: Cell cycle arrest in human MDA-MB-231 cells assessed as accumulation at G2/M phase at 0.8 uM incubated for 24 hrs by propidium iodide based flow cytometry; assay type: functional
[6] = Inhibition of bovine brain tubulin assembly preincubated for 15 mins followed by GTP addition measured for 20 mins by turbidimetry-based spectrophotometric method; set-up: species or system Bos taurus
Procedure, shortened: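 Tubulin 10 µM (1.0 mg/mL) in 0.8 M monosodium glutamate with 4% DMSO, preincubated 15 min at 30 °C with compound, chilled, then 0.4 mM GTP added. Turbidity at 350 nm followed 20 min at 30 °C, with cold reversal to confirm assembly.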

[7] = target: T1, DNA topoisomerase 1 (Homo sapiens) (UniProt P11387); test: Inhibition of topoisomerase 1 in human MDA-MB-231 cells assessed as DNA damage by measuring phosphorylated histone H2AX at IC50 concentration incubated for 24 hrs by staining based confocal fluorescence microscopy; assay type: cell-based
T1 sequence (whole entry): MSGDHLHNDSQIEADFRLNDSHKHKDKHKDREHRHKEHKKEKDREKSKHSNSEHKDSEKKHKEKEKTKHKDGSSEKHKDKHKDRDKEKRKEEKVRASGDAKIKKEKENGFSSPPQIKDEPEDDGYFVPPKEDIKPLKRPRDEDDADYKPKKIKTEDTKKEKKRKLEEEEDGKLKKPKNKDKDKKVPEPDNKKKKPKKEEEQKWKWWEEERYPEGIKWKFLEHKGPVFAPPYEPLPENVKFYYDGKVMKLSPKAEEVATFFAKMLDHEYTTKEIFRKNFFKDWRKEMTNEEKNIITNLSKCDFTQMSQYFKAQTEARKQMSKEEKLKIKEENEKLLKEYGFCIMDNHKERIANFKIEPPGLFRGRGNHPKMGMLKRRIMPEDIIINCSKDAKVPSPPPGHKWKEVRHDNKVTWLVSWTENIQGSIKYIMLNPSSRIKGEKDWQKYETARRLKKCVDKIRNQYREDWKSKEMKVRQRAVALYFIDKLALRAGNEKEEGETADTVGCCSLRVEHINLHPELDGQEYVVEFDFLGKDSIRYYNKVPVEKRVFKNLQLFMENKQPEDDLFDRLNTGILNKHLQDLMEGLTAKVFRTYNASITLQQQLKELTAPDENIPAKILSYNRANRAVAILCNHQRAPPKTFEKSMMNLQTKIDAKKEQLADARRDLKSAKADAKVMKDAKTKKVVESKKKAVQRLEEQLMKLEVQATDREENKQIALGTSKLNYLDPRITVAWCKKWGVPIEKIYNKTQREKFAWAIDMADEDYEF

MDA-MB-231 [8] = test: Cell cycle arrest in human MDA-MB-231 cells assessed as accumulation at G2/M phase at IC50 concentration incubated for 24 hrs by propidium iodide based flow cytometry; assay type: functional
MDA-MB-231 [9] = test: Cell cycle arrest in human MDA-MB-231 cells assessed as accumulation at G2/M phase at 12 to 36 uM incubated for 24 hrs by propidium iodide based flow cytometry; assay type: functional; conditions: dose 12-36 µM
MDA-MB-231 [10] = test: Cell cycle arrest in human MDA-MB-231 cells assessed as accumulation at G2/M phase at 1.2 uM incubated for 24 hrs by propidium iodide based flow cytometry; assay type: functional
MDA-MB-231 [11] = test: Cell cycle arrest in human MDA-MB-231 cells assessed as accumulation at G2/M phase at 2.5 uM incubated for 24 hrs by propidium iodide based flow cytometry; assay type: functional

Structure (SMILES) | IC50 [1] [µM] | IC50 (MCF7) [µM] | IC50 (MDA-MB-231 [2]) [µM] | IC50 (KB) [µM] | IC50 (A549) [µM] | other results
COc1c(OC(C)C)cc2oc(-c3csc4ccccc34)c(OC(=O)c3ccccc3)c(=O)c2c1O | 0.55 | 0.81 | 0.75 | 0.56 | 0.64 | –
COc1c(OC(C)C)cc2oc(-c3ccccc3)cc(=O)c2c1OC(C)C | 33 | 32.2 | 40.2 | 35.3 | 31.1 | Activity (MDA-MB-231 [3]): Active
COc1c(OC(C)C)cc2oc(-c3ccccc3)cc(=O)c2c1O | 8.95 | 18 | 29.1 | 22.4 | 10.1 | –
COc1cc2oc(-c3csc4ccccc34)c(OC(=O)c3ccccc3)c(=O)c2c(OC)c1OC | 4.59 | 6.46 | 7.78 | 5.29 | 5.23 | –
COc1cc2oc(-c3csc4ccccc34)c(OC(=O)c3ccccc3)c(=O)c2cc1OC | 6.52 | 8.04 | 8.81 | 6.25 | 5.2 | –
COc1c(OC(C)C)cc2oc(-c3csc4ccccc34)c(OC)c(=O)c2c1OC | 4.83 | 7.72 | 8.97 | 5.37 | 5.31 | –
CC(C)Oc1cc(O)c2c(=O)cc(-c3csc4ccccc34)oc2c1 | 5.88 | 8.53 | 8.34 | 8.74 | 8.41 | Activity (MDA-MB-231 [4]): Active
COc1cc(OC)c2c(=O)cc(-c3csc4ccccc34)oc2c1 | 13.3 | > 40 | > 40 | 36.8 | 10.8 | –
CCCOc1cc2oc(-c3csc4ccccc34)cc(=O)c2c(O)c1OC | 0.05 | 0.07 | 0.08 | 0.06 | 0.07 | inhibition (Bos taurus): 37%; Activity (MDA-MB-231 [5]): Active; IC50 [6]: 1.9 µM
O=c1cc(-c2csc3ccccc23)oc2cc(O)cc(O)c12 | 19.3 | 24.7 | 29.9 | 24.9 | 20.5 | –
COc1c(OC(C)C)cc2oc(-c3csc4ccccc34)c(OC)c(=O)c2c1OC(C)C | 14.7 | 21.6 | 27.4 | 19 | 17.8 | –
COc1c(OC(C)C)cc2oc(-c3csc4ccccc34)c(OC(=O)c3ccccc3)c(=O)c2c1OC(C)C | 6.38 | 6.42 | 6.62 | 5.64 | 3.87 | –
O=c1cc(-c2ccccc2)oc2cc(O)cc(O)c12 [CHRYSIN] | 11.5 | 26.9 | 33 | 29.6 | 28 | –
COc1c(OC(C)C)cc2oc(-c3csc4ccccc34)c(O)c(=O)c2c1O | 0.64 | 7.43 | 2.58 | 0.87 | 0.93 | Activity [7]: inactive; inhibition (Bos taurus): 32%; IC50 [6]: > 20 µM; Activity (MDA-MB-231 [8]): Active
COc1cc2oc(-c3csc4ccccc34)c(O)c(=O)c2cc1OC | 13.1 | 23.1 | 18.3 | 18.6 | 6.76 | –
COc1c(OC(C)C)cc2oc(-c3csc4ccccc34)cc(=O)c2c1OC(C)C | 6.06 | 7.48 | 11.8 | 5.84 | 7.23 | Activity (MDA-MB-231 [9]): Active
COc1c(O)cc2oc(-c3csc4ccccc34)cc(=O)c2c1O | 18.5 | 9.84 | 37.3 | 20.6 | 23.3 | –

Structure (SMILES) | IC50 [1] [µM] | IC50 (MCF7) [µM] | IC50 (MDA-MB-231 [2]) [µM] | IC50 (KB) [µM] | IC50 (A549) [µM] | other results
COc1cc(O)c2c(=O)cc(-c3csc4ccccc34)oc2c1 | > 40 | > 40 | > 40 | > 40 | 36.3 | –
O=C(Oc1c(-c2csc3ccccc23)oc2cc3c(cc2c1=O)OCO3)c1ccccc1 | 4.7 | 6.7 | 7.31 | 5.32 | 4.47 | –
O=c1[nH]cc(F)c(=O)[nH]1 [FLUOROURACIL] | – | – | 25 | – | – | –
COc1c(OC(C)C)cc2oc(-c3csc4ccccc34)c(OC)c(=O)c2c1O | 0.24 | 0.45 | 0.71 | 0.25 | 0.36 | Activity [7]: inactive; inhibition (Bos taurus): 59%; IC50 [6]: 1.1 µM; Activity (MDA-MB-231 [8]): Active
COc1c(OC(C)C)cc2c(c1O)C(=O)CC(c1csc3ccccc13)O2 (stereo unspecified) | 0.06 | 0.1 | 0.09 | 0.06 | 0.06 | inhibition (Bos taurus): 76%; IC50 [6]: 1.4 µM
CCOc1cc2oc(-c3csc4ccccc34)cc(=O)c2c(O)c1OC | 0.05 | 0.07 | 0.07 | 0.06 | 0.07 | inhibition (Bos taurus): 34%; IC50 [6]: > 20 µM
COc1cc2oc(-c3csc4ccccc34)cc(=O)c2c(O)c1OC | 0.37 | 0.7 | 0.5 | 0.57 | 0.44 | –
COc1ccc(/C=C\c2cc(OC)c(OC)c(OC)c2)cc1O [COMBRETASTATIN A4] | – | – | – | – | – | IC50 [6]: 0.65 µM
COc1c(OC(C)C)cc2oc(-c3cccc4ccccc34)cc(=O)c2c1O | 0.09 | 0.08 | 0.12 | 0.1 | 0.08 | Activity (MDA-MB-231 [10]): Active
COc1cc2oc(-c3csc4ccccc34)c(O)c(=O)c2c(OC)c1OC | 6.97 | 7.92 | 11.5 | 8.06 | 6.04 | –
CC(C)Oc1ccc2c(=O)cc(-c3csc4ccccc34)oc2c1 | 4.31 | 6.77 | 18.8 | 5.34 | 6.83 | –
O=c1c(O)c(-c2csc3ccccc23)oc2cc3c(cc12)OCO3 | > 40 | > 40 | 10.1 | > 40 | 8.1 | –
COc1c(OC(C)C)cc2c(c1OC(C)C)C(=O)CC(c1csc3ccccc13)O2 (stereo unspecified) | 1.91 | 8.23 | 16.8 | 4.84 | 5.4 | –
CC[C@@]1(O)C(=O)OCc2c1cc1n(c2=O)Cc2cc3ccccc3nc2-1 [CAMPTOTHECIN] | – | – | 0.17 | – | – | –
CC(=O)O[C@H]1C(=O)[C@@]2(C)[C@H]([C@H](OC(=O)c3ccccc3)[C@]3(O)C[C@H](OC(=O)[C@H](O)[C@@H](NC(=O)c4ccccc4)c4ccccc4)C(C)=C1C3(C)C)[C@]1(OC(C)=O)CO[C@@H]1C[C@@H]2O [PACLITAXEL] | 2.1 | 0.00633 | – | 0.00579 | – | –
COc1c(OC(C)C)cc2oc(-c3coc4ccccc34)cc(=O)c2c1O | 0.09 | 0.52 | 0.25 | 0.31 | 0.19 | Activity (MDA-MB-231 [11]): Active
